Most compounds without a hit are left out; they make up all but 3.1% or so of the library.
Bfl-1 A1 inh: inhibitors of the anti-apoptotic protein A1, read as caspase activation | MEF A1-2A-BIM cells, Caspase-Glo 3/7 luminescence, 3 h; percent of clofoctol response, vehicle zero | caspase activation, % (no concentration beside the values) | 330,000 compounds, 0.066% hits | AID 2462;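 active means over half of replicate activation scores above 10%, or exactly half above 10 with the replicate mean above 10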
Calb FLC: C. albicans growth modulation with fluconazole. growth inhibition, % (concentration not given with the values). 300,000 compounds, 0.57% hits. C. albicans CaCi-2 + fluconazole, Alamar Blue growth, 48 h;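 active means growth inhibition above about 58% in most replicates, limit read from the data, passing the limit was not always enough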;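 further: all wells also contain fluconazole at 8 µg/ml as a sub-toxic cotreatment; 0% = median of DMSO wells and 100% = median of geldanamycin control wells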
TAG inh: triacylglycerol accumulation inhibition; H9c2 cells, Nile Red lipid (TAG) fluorescence; cells loaded with 200 µM oleic acid; 230,000 compounds, 0.66% hits; inhibition, % at 12.5 µM;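 active means pattern-corrected inhibition of lipid staining of at least 50% with the nuclear-stain viability signal not falling by more than 50%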;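 further: 0% = DMSO wells and 100% = triacsin C control wells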
CSC inhib: cancer stem cell inhibition | cancer stem cell-like cells viability, luminescence | 300,000 compounds, 1.1% hits | AID 2717 | inhibition, % at 7.5 µM; in the data active means inhibition above about 75%; tested in HMLE shEcad cells
Beta apoptosis: blocks beta cell apoptosis; INS-1E cytokine-induced death, ATP luminescence, 48 h; percent of positive-control rescue, neutral wells zero; protection from apoptosis, % (no concentration beside the values); 300,000 compounds, 0.8% hits; AID 435005;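 active means Every replicate reaches about 75%, or at least half do and their mean reaches it too, limit read from the data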;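 further: 0% = cytokine-treated negative control wells and 100% = positive control rescue; higher means more ATP so stronger rescue from cytokine killing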
T cruzi inh: T. cruzi replication inhibition. inhibition, % (no concentration beside the values). T. cruzi beta-gal in NIH3T3, luminescence, 90 h. AID 1885. 300,000 compounds, 1.4% hits;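 active means mean inhibition across valid replicates above about 55%, limit read from the data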;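 further: signal also drops with host cell toxicity which is not excluded here; 0% = plate median of DMSO wells and 100% = zero luminescence signal; higher percent means less beta-gal luminescence so fewer parasites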
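Material: NIH/3T3 host cells with β-galactosidase reporter T. cruzi; Input: 5,000 host fibroblasts per well; Medium: DMEM, 2% fetal bovine serum; Compound: 50 nL DMSO compound solution per well; Schedule: 3 h host attachment, then at least 90 h co-culture; Detection: luminescent β-galactosidase signal after 60 min lysis.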
TAG conf: triacylglycerol accumulation inhibition, confirmation. shares compounds with TAG inh. H9c2 lipid accumulation, Nile Red fluorescence; cells loaded with 200 µM oleic acid. inhibition, % at 12.5 µM. AID 651629. 990 compounds, 71% hits;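 active means mean inhibition across replicates of 40% or more; inactive means mean inhibition below 40%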;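 further: plate controls were DMSO only wells for no effect and Triacsin C treated wells for full effect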
* marks the source's active call; other numbers are inactive results; ? = inconclusive; / = no result given; ! = not active in a repeat.

SMILES	Bfl-1 A1 inh	Calb FLC	TAG inh	CSC inhib	Beta apoptosis	T cruzi inh	TAG conf
CCOC(=O)C1CCN(C(=O)Cn2c(=O)oc3cc(S(=O)(=O)N4CCCC4)ccc32)CC1	0	-11	-8	-5	-1	-7	/
O=C(CC1C[C@H](C(=O)N2CCOCC2)[C@@]2(CCC3CCCC3)c3[nH]c4ccccc4c3CCN2C1=O)NCC12CC3CC(CC(C3)C1)C2 (stereo not given in full)	-1	/	61*	/	3	/	56*
CC1(c2ccc(Cl)cc2Cl)NC(=O)N(CC(=O)NC2CCCCC2)C1=O (stereo not given)	0	/	-21	/	-1	/	/
CCOc1ccc(NC(=O)/C(C#N)=C\c2ccc(N3CCCC3)c(C)c2)cc1	/	/	-99	/	/	/	/
CC(=O)Nc1ccc(Oc2nc(-c3ccccn3)nc3ccccc23)cc1	1	-2	64*	11	-6	-13	3
Cc1ccc(NC(=O)c2cc3ccccc3o2)cc1S(=O)(=O)N(C)C	/	/	70*	/	/	/	26
COc1ccc(Cl)cc1NC(=O)CSc1nnc(COc2ccccc2)n1N	-1	-1	54*	-5	-13	-11	30
CSc1nsc(SCC(=O)Nc2ccc(F)cc2F)n1	1	-10	/	-16	/	12	/
Cn1cccc1C(=O)NNC(=O)COc1ccccc1F	0	-3	9	-7	-8	-4	/
C=CCn1c(SCC(=O)Nc2cc(C)on2)nc2sc3c(c2c1=O)CCCC3	0	/	12	/	13	/	/
Cc1ccc(C(=O)Nc2cccc(C(F)(F)F)c2)cc1NC(=O)c1nccn1C	-1	4	96*!	-14	2	-23	9
COc1cccc(-c2nn(C)c3sc(C(=O)Nc4ccc5c(c4)OCCO5)cc23)c1	0	5	38	40	25	36	/
CCN(CC)CCn1c(=S)[nH]c2cc(C(=O)N3CC=C(c4ccccc4)CC3)ccc2c1=O	2	-8	/	32	7	14	/
Oc1c(Cl)cc(CN2CCOCC2)c2cccnc12	1	/	49	/	29	/	/
CN1CCN(c2ccc(Cl)cc2NC(=O)c2nn(-c3ccccc3)c(=O)c3ccccc23)CC1	/	10	52*	/	/	11	27
CN1CCN(C(=O)c2ccc(Cc3cn(C)c4ccccc34)nc2)CC1	/	/	54*	/	/	/	0
CC(C)C(C)(C#N)NC(=O)CSc1nc2scc(-c3ccco3)c2c(=O)n1-c1ccccc1 (stereo not given)	0	8	70*	3	-9	15	44*
C=CC[C@@H](CC(=O)N(CCO)Cc1ccccc1)C(=O)N[C@H](COC(=O)[C@@H](CC=C)Cc1ccc(F)cc1)C(C)(C)C	1	/	85*	/	-5	/	89*
COc1ccc(CC(N)c2csc(NC(=O)c3cccc(OC(F)(F)F)c3)n2)cc1 (stereo not given)	/	/	52*	/	/	/	34
O=[N+]([O-])c1ccc(NC(=S)NCCc2ccccc2)cc1	1	-28	/	53	8	21	/
CC(C(=O)c1ccc(-c2ccccc2)cc1)[n+]1cccc(NC(=O)c2ccccc2)c1 (stereo not given)	0	58	-12	17	7	3	/
COCCOC(=O)c1[nH]c2c(c1C)C(=O)CC(c1ccccc1)C2 (stereo not given)	-1	6	80*	59	19	4	47*
CS(=O)(=O)c1nc(-c2ccc(F)cc2)cc(C(F)(F)F)n1	/	?	78	/	/	?	/
Cc1cc(NC(=O)c2ccc(S(=O)(=O)N3CCc4ccccc43)cc2)no1	0	-3	/	-33	2	19	/
Cc1[nH]c2ccccc2c1C(c1ccccn1)N1CCC(C)CC1 (stereo not given)	1	-2	51*	-7	-8	-2	55*
SMILES	Bfl-1 A1 inh	Calb FLC	TAG inh	CSC inhib	Beta apoptosis	T cruzi inh	TAG conf
C[C@@H]1CN([C@H](C)CO)C(=O)c2c(c3ccccc3n2C)-c2ccccc2CO[C@H]1CN(C)Cc1ccc(Oc2ccccc2)cc1	/	/	59*	/	/	/	74*
CS(=O)(=O)n1nc(-c2ccc(Cl)cc2)nc1N	0	-7	/	-9	0	-5	/
COc1ccc2[nH]c3c(c2c1)CCN1C(=O)C(CC(=O)NCC24CC5CC(CC(C5)C2)C4)C[C@H](C(=O)N(C(C)C)C(C)C)[C@@]31C (stereo not given in full)	/	/	51*	/	/	/	59*
Cc1cc(C)nc(Nc2ccc(Cl)cc2C)n1	0	2	/	12	17	2	/
CCC(C)(C)NC(=O)C(c1cccn1C)N(Cc1ccc(OC)cc1)C(=O)Cn1nnc2ccccc21 (stereo not given)	1	-15	67*	13	18	0	50*
COc1ccc(Cl)cc1C(=O)NNC(=O)CNC(=O)c1ccco1	0	/	6	5	-4	/	/
O=C(NCCc1c[nH]c2ccccc12)C1CCC(Cn2c(=S)[nH]c3ccccc3c2=O)CC1 (stereo not given)	2	-10	65*	76*	11	75*	61*
CCCNC(=S)NC1CC2CCCC(C1)N2Cc1ccc(F)cc1 (stereo not given)	1	-7	/	-5	-1	1	/
CC(C)N1CSC(=S)N(Cc2ccccc2)C1	-1	1	69*	3	-1	15	49*
COC(=O)C1=C(C)OC(N)=C(C#N)C1c1cccnc1 (stereo not given)	1	-6	-12	18	-7	-5	/
c1cc(C2CCCCC2)ccc1Oc1nc(N2CCOCC2)nc(N2CCOCC2)n1	1	-8	80*	-17	-2	-4	52*
CC(C)(C)NC(=O)C(c1ccc(F)cc1)N(Cc1ccco1)C(=O)CCC(=O)Nc1nccs1 (stereo not given)	0	0	/	/	-2	8	/
O=C(C[C@H]1C[C@H](C(=O)N2CCOCC2)[C@@]2(CCC3CCCC3)c3[nH]c4cc(-c5ccco5)ccc4c3CCN2C1=O)NCC12CC3CC(CC(C3)C1)C2	/	/	62*	/	/	/	77*
COc1cc(C(=O)Nc2nc3ccc(C)cc3s2)ccc1OCc1c(C)noc1C	0	-8	51*	0	13	21	40
COc1ccc(NC(=O)c2ccco2)c(NC(=O)c2ccc([N+](=O)[O-])cc2)c1	3	8	-13	15	5	12	/

High-throughput results as filed in PubChem.
